Experimental data taken from ChEMBL document CHEMBL1255453, “Affinity of ceftaroline and other beta-lactams for penicillin-binding proteins from Staphylococcus aureus and Streptococcus pneumoniae” (Antimicrob Agents Chemother, 2010).

Target: T1, Penicillin-binding protein 2x (Streptococcus pneumoniae serotype 4 (strain ATCC BAA-334 / TIGR4), UniProt P14677)
T1 sequence (P14677 whole entry): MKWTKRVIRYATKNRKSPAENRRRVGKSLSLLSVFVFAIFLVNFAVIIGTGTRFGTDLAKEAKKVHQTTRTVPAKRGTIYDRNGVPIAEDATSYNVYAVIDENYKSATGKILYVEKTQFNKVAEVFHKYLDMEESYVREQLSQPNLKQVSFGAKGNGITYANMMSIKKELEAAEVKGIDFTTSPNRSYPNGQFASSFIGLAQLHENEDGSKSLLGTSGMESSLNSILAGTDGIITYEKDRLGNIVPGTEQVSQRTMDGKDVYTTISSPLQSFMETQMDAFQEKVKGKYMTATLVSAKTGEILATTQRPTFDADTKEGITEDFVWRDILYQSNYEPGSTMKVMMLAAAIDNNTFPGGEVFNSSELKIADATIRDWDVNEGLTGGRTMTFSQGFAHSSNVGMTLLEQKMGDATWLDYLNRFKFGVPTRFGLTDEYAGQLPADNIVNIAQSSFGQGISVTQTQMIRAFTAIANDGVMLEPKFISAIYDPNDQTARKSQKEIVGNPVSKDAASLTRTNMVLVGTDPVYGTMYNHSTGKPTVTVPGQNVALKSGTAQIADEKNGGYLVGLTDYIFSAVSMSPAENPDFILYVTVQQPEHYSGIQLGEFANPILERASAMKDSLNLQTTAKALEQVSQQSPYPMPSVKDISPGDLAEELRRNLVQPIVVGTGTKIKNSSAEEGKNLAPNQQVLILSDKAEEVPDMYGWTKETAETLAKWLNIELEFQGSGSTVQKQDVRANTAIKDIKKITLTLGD
Assay: Binding affinity to against penicillin-susceptible Streptococcus pneumoniae 1076 PBP2X by competitive binding assay
Method in brief: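 Whole pneumococcal cells grown to OD600 0.3 in Todd-Hewitt broth with 0.5% yeast extract, resuspended in 50 mM NaPO4 pH 7.0. Cells (10^8–5 × 10^8 CFU/ml) incubated with β-lactam 10 min at 37°C, then Bocillin FL 10 μg/ml, 15 min at 37°C. SDS-PAGE, 520 nm fluorescence; IC50 = 50% inhibition of Bocillin FL binding; 2 experiments.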

Row | SMILES | IC50
1 | CO/N=C(\C(=O)N[C@@H]1C(=O)N2C(C(=O)O)=C(COC(C)=O)CS[C@H]12)c1csc(N)n1 [CEFOTAXIME] | 549 nM
2 | CO/N=C(\C(=O)N[C@@H]1C(=O)N2C(C(=O)O)=C(CSc3nc(=O)c(O)nn3C)CS[C@H]12)c1csc(N)n1 [CEFTRIAXONE] | 180 nM
